ChEMBL document CHEMBL3392964, “Design, synthesis, and evaluation of novel imidazo[1,2-a][1,3,5]triazines and their derivatives as focal adhesion kinase inhibitors with antitumor activity” (J Med Chem, 2015)
Calls of active or inactive are those of the source. The calls are words filed in the database; no cut-off is given here.

Columns and labels:
[1] = tested on: U-87 MG; experiment: Induction of apoptosis in human U87MG cells assessed as necrotic cells at 3 uM after 24 hrs by Annexin V-PE/7-AAD staining-based FACS analysis (reference value: 1.06%); format: functional, U-87MG ATCC
[2] = tested on: HCT-116; experiment: Induction of apoptosis in human HCT116 cells assessed as necrotic cells at 0.5 uM after 24 hrs by Annexin V-PE/7-AAD staining-based FACS analysis (reference value: 0.885%); format: functional
[3] = tested on: HCT-116; experiment: Induction of apoptosis in human HCT116 cells at < 0.5 uM after 24 hrs by Annexin V-PE/7-AAD staining-based FACS analysis; format: functional, cell-based
[4] = tested on: U-87MG ATCC; experiment: Antiinvasive activity in human U87MG cells after 30 mins by boyden chamber assay; format: functional, cell-based
[5] = Antiproliferative activity against human U87MG cells after 48 hrs by WST-1 assay; format: functional, cell-based, U-87MG ATCC; conditions: U-87 MG
Procedure, shortened: (§1)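 Exponentially growing cells in DMEM/10% FBS seeded at 5 × 10^3 per well, left overnight, then exposed 48 h to compounds diluted from DMSO; WST-1 added for 2 h, absorbance at 450 nm (reference 620 nm); viability as ratio to DMSO controls; three independent experiments, triplicate points; IC50 by nonlinear regression (log inhibitor vs normalized response, variable slope).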

[6] = Cell cycle arrest in human HCT116 cells assessed as accumulation at G2/M phase at 0.5 uM after 24 hrs by propidium iodide staining-based flow cytometry (reference value: 14.6%); format: functional; conditions: HCT-116
Procedure, shortened: (§2)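 Cells plated at 10^5 per well, left overnight, then exposed 24 h to compound or vehicle; stained 15 min at 37 °C with propidium iodide/Triton buffer; DNA content by flow cytometry, phase distribution fitted by Dean–Jett–Fox; HCT-116 at 0.3–0.5 μM, U87-MG at 0.3–3 μM; significance by unpaired Student's t test; one representative experiment.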

[7] = tested on: HCT-116; experiment: Induction of apoptosis in human HCT116 cells assessed as apoptotic cells at 0.5 uM after 24 hrs by Annexin V-PE/7-AAD staining-based FACS analysis relative to control; format: functional
[8] = Cell cycle arrest in human HCT116 cells at < 0.5 uM after 24 hrs by propidium iodide staining-based flow cytometry; format: functional; conditions: HCT-116; procedure, shortened: as §2
[9] = tested on: U-87 MG; experiment: Induction of apoptosis in human U87MG cells assessed as late apoptotic cells at 3 uM after 24 hrs by Annexin V-PE/7-AAD staining-based FACS analysis (reference value: 1.59%); format: functional, U-87MG ATCC
[10] = tested on: HCT-116; experiment: Induction of apoptosis in human HCT116 cells assessed as viable cells at 0.5 uM after 24 hrs by Annexin V-PE/7-AAD staining-based FACS analysis (reference value: 93.2%); format: functional; conditions: HCT-116, 24 h, read-out: Activity
[11] = target: Focal adhesion kinase 1 (Homo sapiens, UniProt Q05397); experiment: Inhibition of FAK phosphorylation at tyrosine 397 in human U87MG cells after 48 hrs by FACEFAK ELISA; format: cell-based; conditions: U-87MG ATCC
Sequence of Focal adhesion kinase 1 (Q05397 2-1052 limits assumed): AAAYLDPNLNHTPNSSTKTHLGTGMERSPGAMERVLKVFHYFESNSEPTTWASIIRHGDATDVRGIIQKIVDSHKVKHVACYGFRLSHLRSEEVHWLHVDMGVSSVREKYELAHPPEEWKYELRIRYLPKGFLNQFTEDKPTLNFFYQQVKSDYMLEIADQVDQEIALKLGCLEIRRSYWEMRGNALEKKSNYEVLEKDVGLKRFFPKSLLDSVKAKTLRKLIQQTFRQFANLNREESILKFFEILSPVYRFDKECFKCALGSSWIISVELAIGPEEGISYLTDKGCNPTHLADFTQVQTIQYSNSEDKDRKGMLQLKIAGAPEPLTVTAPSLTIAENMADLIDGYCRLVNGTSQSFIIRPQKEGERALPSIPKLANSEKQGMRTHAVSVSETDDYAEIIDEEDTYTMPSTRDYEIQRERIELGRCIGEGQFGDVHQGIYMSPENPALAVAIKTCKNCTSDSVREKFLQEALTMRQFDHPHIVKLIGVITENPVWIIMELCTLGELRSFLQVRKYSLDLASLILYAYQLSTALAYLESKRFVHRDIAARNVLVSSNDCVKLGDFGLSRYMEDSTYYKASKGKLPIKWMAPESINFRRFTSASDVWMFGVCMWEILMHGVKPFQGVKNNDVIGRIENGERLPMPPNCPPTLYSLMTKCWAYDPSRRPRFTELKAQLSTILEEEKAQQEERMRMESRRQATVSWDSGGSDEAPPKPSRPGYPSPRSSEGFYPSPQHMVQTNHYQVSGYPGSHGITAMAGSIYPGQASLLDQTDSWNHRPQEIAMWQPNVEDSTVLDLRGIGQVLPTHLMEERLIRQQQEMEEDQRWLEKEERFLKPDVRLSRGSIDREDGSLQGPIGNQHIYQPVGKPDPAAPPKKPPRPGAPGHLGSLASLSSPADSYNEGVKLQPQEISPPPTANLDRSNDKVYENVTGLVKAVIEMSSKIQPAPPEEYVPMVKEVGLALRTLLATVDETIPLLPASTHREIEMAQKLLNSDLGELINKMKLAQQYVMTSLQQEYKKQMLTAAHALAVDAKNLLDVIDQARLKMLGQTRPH
Procedure, shortened: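 Cells in DMEM with 10% FBS, 3 × 10^3 per well, treated 48 h at 0.1, 1 and 10 μM. Fixed in 4% formaldehyde; antibodies to pTyr397-FAK or total FAK, HRP secondary, read at 450 nm. Crystal violet cell count at 595 nm. Phospho-FAK normalised to total FAK and cell number; fold decrease versus control, triplicate readings, three independent experiments.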

[12] = Antiproliferative activity against human HCT116 cells after 48 hrs by WST-1 assay; format: functional, cell-based; conditions: HCT-116, 48 h; procedure, shortened: as §1
[13] = tested on: HCT-116; experiment: Induction of apoptosis in human HCT116 cells assessed as late apoptotic cells at 0.5 uM after 24 hrs by Annexin V-PE/7-AAD staining-based FACS analysis (reference value: 1.22%); format: functional
[14] = (§3) Inhibition of colony formation in human HCT116 cells after 2 weeks by crystal violet staining-based assay; format: functional, cell-based; conditions: HCT-116, 336 h
Procedure, shortened: (§4)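 Seeding: 250 cells per well for HCT-116, 300 for U87MG, MDA-MB-231 and PC-3; incubated overnight, then exposed to a range of concentrations for 2 weeks. Fixed in 4% paraformaldehyde 30 min at room temperature, stained with 0.1% crystal violet. Colonies over 50 cells counted; colony formation rate calculated; IC50 by nonlinear regression.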

[15] = tested on: HCT-116; experiment: as §3; format: functional, cell-based; procedure, shortened: as §4
[16] = Antiproliferative activity against human PC3 cells after 48 hrs by WST-1 assay; format: functional, cell-based; conditions: PC-3, 48 h; procedure, shortened: as §1

Question: Which results are given for `C=COC(=O)NCc1ccc(Nc2nc(Nc3ccccc3C(=O)NC)n3ccnc3n2)cc1`?
Answer: Activity [1]: 0.804%; Activity [2]: 7.77%; Activity [3]: Active; Activity [4]: Dose-dependent effect; IC50 [5]: 2890 nM; Activity [6]: 54.7%; Activity [7]: 25.9%; Activity [8]: Active; Activity [9]: 0.997%; viability at 0.5 µM [10]: 62.9%; inhibition [11]: Dose-dependent effect; IC50 [12]: 520 nM; Activity [13]: 16.1%; IC50 [14]: 130 nM; inhibition [15]: Dose-dependent effect; IC50 [16]: 290 nM
